Laboratory results reported in ChEMBL document CHEMBL2321767, “Synthesis and anticonvulsant activity of bioisosteres of trimethadione, N-derivative-1,2,3-oxathiazolidine-4-one-2,2-dioxides from α-hydroxyamides” (Bioorg Med Chem, 2013).
Activity calls are given as the source filed them.

How the values were obtained:
Mus musculus [1] = assay: Neurotoxicity against Swiss albino mouse at 30 mg/kg, ip measured after 0.5 hrs by rotarod test; assay type: toxicity, organism-based; design: dose 30 mg/kg, route intraperitoneal; details: in vivo
Summary of the method: (§1)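 Male Swiss albino mice (18–25 g) dosed ip at 30 or 100 mg/kg in 30% PEG 400/10% water. Minimal neurotoxicity checked on the rotarod 0.5 and 4 h after dosing, as failure to keep balance on the rotating rod. Reported as affected/tested, 5 mice per group.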

Mus musculus [2] = assay: Toxicity against Swiss albino mouse assessed as mortality at 30 to 100 mg/kg, ip; assay type: organism-based; design: dose 30-100 mg/kg, route intraperitoneal; details: in vivo
Summary of the method: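 Adult male Swiss albino mice (18–25 g; 12 h light/dark cycle, free food and water) were dosed ip at 30 and 100 mg/kg in 30% PEG 400 and 10% water, 0.01 mL/g body weight. Testing was at 0.5 and 4 h in the MES, scPTZ and RotoRod assays, with deaths recorded during these assays.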

Mus musculus [3] = assay: Anticonvulsant activity in Swiss albino mouse assessed as protection against scPTZ-induced tonic-clonic seizures at 30 mg/kg, ip measured after 4 hrs relative to control; assay type: functional, organism-based; design: dose 30 mg/kg
Summary of the method: (§2)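 Adult male Swiss albino mice (18–25 g) given test substance ip at 30 or 100 mg/kg in 30% PEG 400/10% water. At 0.5 or 4 h, PTZ 85 mg/kg sc (0.5% in 0.9% saline) into the posterior midline. Mice observed 30 min. Protection means no threshold seizure, i.e. no clonic spasm lasting ≥5 s. Scored as protected/tested, 2 mice per group.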

Mus musculus [4] = assay: Anticonvulsant activity in Swiss albino mouse assessed as protection against scPTZ-induced tonic-clonic seizures at 100 mg/kg, ip measured after 0.5 hrs relative to control; assay type: functional, organism-based; design: dose 100 mg/kg; summary of the method: as §2
Mus musculus [5] = assay: Anticonvulsant activity in Swiss albino mouse assessed as protection against scPTZ-induced tonic-clonic seizures at 30 mg/kg, ip measured after 0.5 hrs relative to control; assay type: functional, organism-based; design: dose 30 mg/kg; summary of the method: as §2
Mus musculus [6] = assay: Anticonvulsant activity in Swiss albino mouse assessed as protection against maximal electric shock-induced tonic-clonic seizures at 100 mg/kg, ip measured after 4 hrs relative to control; assay type: functional, organism-based; design: dose 100 mg/kg
Summary of the method: (§3)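 Adult male Swiss albino mice (18–25 g) dosed ip with 30 or 100 mg/kg in 30% PEG 400/10% water, 0.01 mL/g. MES tested 0.5 and 4 h later: electroshock via ear clips. Protection means no hind-limb tonic extension. Result reported as mice protected out of mice tested (3 per group).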

Mus musculus [7] = assay: Anticonvulsant activity in Swiss albino mouse assessed as protection against maximal electric shock-induced tonic-clonic seizures at 30 mg/kg, ip measured after 0.5 hrs relative to control; assay type: functional, organism-based; design: dose 30 mg/kg; summary of the method: as §3
Mus musculus [8] = assay: Neurotoxicity against Swiss albino mouse at 100 mg/kg, ip measured after 4 hrs by rotarod test; assay type: toxicity, organism-based; design: dose 100 mg/kg, route intraperitoneal; details: in vivo; summary of the method: as §1
Mus musculus [9] = assay: Neurotoxicity against Swiss albino mouse at 100 mg/kg, ip measured after 0.5 hrs by rotarod test; assay type: toxicity, organism-based; design: dose 100 mg/kg, route intraperitoneal; details: in vivo; summary of the method: as §1
Mus musculus [10] = assay: Neurotoxicity against Swiss albino mouse at 30 mg/kg, ip measured after 4 hrs by rotarod test; assay type: toxicity, organism-based; design: dose 30 mg/kg, route intraperitoneal; details: in vivo; summary of the method: as §1
Mus musculus [11] = assay: Anticonvulsant activity in Swiss albino mouse assessed as protection against scPTZ-induced tonic-clonic seizures at 100 mg/kg, ip measured after 4 hrs relative to control; assay type: functional, organism-based; design: dose 100 mg/kg; summary of the method: as §2
Mus musculus [12] = assay: Anticonvulsant activity in Swiss albino mouse assessed as protection against maximal electric shock-induced tonic-clonic seizures at 30 mg/kg, ip measured after 4 hrs relative to control; assay type: functional; summary of the method: as §3
Mus musculus [13] = assay: Anticonvulsant activity in Swiss albino mouse assessed as protection against maximal electric shock-induced tonic-clonic seizures at 100 mg/kg, ip measured after 0.5 hrs relative to control; assay type: functional; summary of the method: as §3
Mus musculus [14] = assay: Anticonvulsant activity in ip dosed Swiss albino mouse assessed as time of maximal protection against maximal electric shock-induced tonic-clonic seizures; assay type: functional
Summary of the method: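 Ip-dosed male Swiss albino mice (vehicle 30% PEG 400/10% water) tested in the MES test (ear-clip electroshock, endpoint abolition of hind-limb tonic extension) at several times after dosing. The maximal time effect is the time of peak protection.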

Mus musculus [15] = assay: Anticonvulsant activity in ip dosed Swiss albino mouse assessed as protection against maximal electric shock-induced tonic-clonic seizures measured up to 4 hrs; assay type: functional
Summary of the method: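 Male Swiss albino mice given test substances ip in 30% PEG 400/10% water. Various doses, each group of six mice, tested by MES at the maximal time effect. Protection means no hind-limb tonic extension after ear-clip electroshock. ED50 and 95% confidence intervals computed by the Litchfield–Wilcoxon method.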

Mus musculus [16] = organism: Mus musculus; assay: Ratio of trimathadione ED50 to compound ED50 for protection against maximal electric shock-induced tonic-clonic seizures in Swiss albino mouse; assay type: functional
Mus musculus [17] = organism: Mus musculus; assay: Ratio of valproic acid ED50 to compound ED50 for protection against maximal electric shock-induced tonic-clonic seizures in Swiss albino mouse; assay type: functional
Mus musculus [18] = organism: Mus musculus; assay: Ratio of phenytoin ED50 to compound ED50 for protection against maximal electric shock-induced tonic-clonic seizures in Swiss albino mouse; assay type: functional

Row | SMILES | Activity (Mus musculus [1]) | Activity (Mus musculus [2]) | Activity (Mus musculus [3]) | Activity (Mus musculus [4]) | Activity (Mus musculus [5]) | Activity (Mus musculus [6]) | Activity (Mus musculus [7]) | Activity (Mus musculus [8]) | Activity (Mus musculus [9]) | Activity (Mus musculus [10]) | Activity (Mus musculus [11]) | Activity (Mus musculus [12]; route intraperitoneal) [%] | Activity (Mus musculus [13]) | Time (Mus musculus [14]) [h] | ED50 (Mus musculus [15]) [mg/kg] | Activity (Mus musculus [12]) | Activity (Mus musculus [13]; route intraperitoneal) [%] | Ratio ED50 (Mus musculus [16]) | Ratio ED50 (Mus musculus [17]) | Ratio ED50 (Mus musculus [18])
1 | CCCNC(=O)C(C)(C)O | Non-toxic | Non-toxic | inactive | inactive | inactive | inactive | Active | Non-toxic | Non-toxic | Non-toxic | inactive | 100 | Active |  |  |  |  |  |  | 
2 | CCCCNC(=O)C(C)(C)O | Non-toxic | Non-toxic | Active | inactive | Active | Active | inactive | Non-toxic | Non-toxic | Non-toxic | Active |  |  | 6 | 44.6 | Active | 100 |  |  | 
3 | CCCN1C(=O)C(C)(C)OS1(=O)=O | Non-toxic | Non-toxic | inactive | inactive | inactive | Active | Active | Non-toxic | Non-toxic | Non-toxic | inactive |  | Active |  |  | inactive |  |  |  | 
4 | O=C1NC(=O)C(c2ccccc2)(c2ccccc2)N1 [PHENYTOIN] |  |  |  |  |  |  |  |  |  |  |  |  |  | 1 | 5.54 |  |  |  |  | 
5 | CC1(C)OS(=O)(=O)N(CCc2ccccc2)C1=O | Non-toxic | Non-toxic | inactive | Active | Active | Active | Active | Non-toxic | Non-toxic | Non-toxic | Active |  | Active | 2 | 91.1 | Active |  |  |  | 
6 | CN1C(=O)OC(C)(C)C1=O [TRIMETHADIONE] |  |  |  |  |  |  |  |  |  |  |  |  |  | 0.5 | 627 |  |  |  |  | 
7 | CC1(C)OS(=O)(=O)N(Cc2ccccc2)C1=O | Non-toxic | Non-toxic | inactive | Active | inactive | Active | Active | Non-toxic | Non-toxic | Non-toxic | inactive | 100 | Active | 4 | 15.1 |  |  | 40 | 19 | 
8 | CC(C)(O)C(=O)NCCc1ccccc1 | Non-toxic | Non-toxic | inactive | Active | inactive | Active | Active | Non-toxic | Non-toxic | Non-toxic | Active |  |  | 1 | 53.9 | Active | 100 |  |  | 
9 | CCCCNC(=O)C(O)(c1ccccc1)c1ccccc1 | Non-toxic | Non-toxic | inactive | inactive | inactive | Active | Active | Non-toxic | Non-toxic | Non-toxic | inactive | 100 |  |  |  |  | 100 |  |  | 
10 | CC(C)(O)C(=O)NCc1ccccc1 | Non-toxic | Non-toxic | inactive | Active | Active | inactive | Active | Non-toxic | Non-toxic | Non-toxic | Active |  |  | 0.25 | 9.1 | Active | 100 |  | 30 | 
11 | CCCCN1C(=O)C(C)(C)OS1(=O)=O | Non-toxic | Non-toxic | Active | inactive | Active | Active | Active | Non-toxic | Non-toxic | Non-toxic | Active |  | inactive | 2 | 0.06 | Active |  | 10000 | 4700 | 90
12 | CC(C)(O)C(=O)NC1CCCCC1 | Non-toxic | Non-toxic | inactive | inactive | inactive | Active | Active | Non-toxic | Non-toxic | Non-toxic | inactive | 100 |  | 0.5 | 25.2 |  | 100 |  |  | 
